From ChEMBL document CHEMBL4428077, “Synthesis and Biological Evaluation of N-((1-(4-(Sulfonyl)piperazin-1-yl)cycloalkyl)methyl)benzamide Inhibitors of Glycine Transporter-1” (J Med Chem, 2016)

What was measured:
[1] = Drug level in Sprague-Dawley rat brain at 3 mg/kg, po qd for 5 days measured 2 hrs post last dose by LC-MS/MS analysis; assay type: ADME, organism-based; conditions: read-out: Drug uptake
How it was run: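 Drug-naive Sprague−Dawley rats (n = 5/group) were dosed orally once daily for 5 days in 5% Solutol plus 20% Captisol in 25 mM PBS, pH 2, and sacrificed 2 h after the last dose. Drug was measured in CSF, brain and plasma; mean ± SEM.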

[2] = Toxicity in Sprague-Dawley rat assessed as gross behavioral abnormality at 0.3 to 100 mg/kg, po; assay type: organism-based; conditions: in vivo
How it was run: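 Drug-naive Sprague–Dawley rats (n = 5/group) received a single oral dose of 0.4–160.9 μmol/kg in 5% Solutol plus 20% Captisol in 25 mM PBS, pH 2, and were watched for gross behavioral abnormalities until sacrifice at 2 h.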

[3] = Intrinsic clearance in cynomolgus monkey; assay type: ADME, Macaca fascicularis
[4] = Intrinsic clearance in rat; assay type: ADME
Cytochrome P450 2C19 = Cytochrome P450 2C19 (Homo sapiens, UniProt P33261); experiment: Inhibition of CYP2C19 (unknown origin); assay type: ADME
[5] = Protein binding in rat plasma; assay type: ADME, cell-free; conditions: read-out: PPB (converted)
[6] = Volume of distribution at steady state in cynomolgus monkey at 1 mg/kg, iv or 5 mg/kg, po measured up to 12 or 24 hrs post dose by LC-MS/MS analysis; assay type: ADME, organism-based, Macaca fascicularis; conditions: in vivo, read-out: Vdss
How it was run: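 Three female cynomolgus monkeys per group, single dose: IV 1.5 μmol/kg in 5% DMSO/10% Solutol in saline, pH 6.5 (2 mL/kg), or PO 7.8 μmol/kg in 5% Solutol in 20% Captisol, 25 mM PBS, pH 2 (5 mL/kg). Parameters come from plasma concentration–time data; mean ± SD.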

[7] = Oral bioavailability in Sprague-Dawley rat at 10 mg/kg administered as single dose measured up to 24 hrs post dose by LC-MS/MS analysis; assay type: ADME, organism-based; conditions: in vivo
How it was run: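 Male Sprague-Dawley rats, n = 3 per group. Dosing was 3.1 μmol/kg IV (5% DMSO / 10% Solutol in saline, 5 mL/kg) and 15.7 μmol/kg PO (5% Solutol / 10% Captisol in 25 mM PBS, pH 2). F = (AUC_INF,po × Dose_iv)/(AUC_INF,iv × Dose_po). Mean ± SD.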

[8] = Oral bioavailability in cynomolgus monkey at 5 mg/kg measured up to 24 hrs post dose by LC-MS/MS analysis; assay type: ADME, organism-based, Macaca fascicularis; conditions: in vivo
How it was run: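 Three female cynomolgus monkeys per group; single oral dose of 7.8 μmol/kg in 5% Solutol in 20% Captisol, 25 mM PBS, pH 2 (5 mL/kg), with a separate IV arm at 1.5 μmol/kg in 5% DMSO/10% Solutol in saline, pH 6.5 (2 mL/kg). F = (AUC_INFpo × Dose_iv)/(AUC_INFiv × Dose_po); mean ± SD.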

[9] = Drug level in cynomolgus monkey plasma at 3 mg/kg, po measured at 0.5 hr post dose by LC-MS/MS analysis; assay type: ADME, organism-based, Macaca fascicularis
[10] = Drug level in cynomolgus monkey plasma at 3 mg/kg, po measured at 2 hrs post dose by LC-MS/MS analysis; assay type: ADME, organism-based, Macaca fascicularis
[11] = Drug level in cynomolgus monkey plasma at 3 mg/kg, po measured at 8 hrs post dose by LC-MS/MS analysis; assay type: ADME, organism-based, Macaca fascicularis
[12] = Drug level in cynomolgus monkey plasma at 3 mg/kg, po measured at 24 hrs post dose by LC-MS/MS analysis; assay type: ADME, organism-based, Macaca fascicularis
[13] = Drug level in cynomolgus monkey CSF at 10 mg/kg, po measured at 2 hrs post dose by LC-MS/MS analysis; assay type: ADME, organism-based, Macaca fascicularis, Cerebrospinal fluid; conditions: read-out: Drug uptake
How it was run: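 Cynomolgus monkeys (n = 3/group) fitted with subcutaneous CSF ports were dosed orally at 0.4−15.7 μmol/kg in 5% Solutol plus 20% Captisol in 25 mM PBS, pH 2. CSF (about 0.30 mL) and blood were sampled predose and at 0.5, 1, 2, 3, 4, 8, 12 and 24 h. Quantitation limit 1.0 ng/mL; mean ± SD.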

[14] = Protein binding in monkey plasma; conditions: cynomolgus monkey, read-out: PPB (converted)

Chain of Cytochrome P450 2C19 (P33261 whole entry): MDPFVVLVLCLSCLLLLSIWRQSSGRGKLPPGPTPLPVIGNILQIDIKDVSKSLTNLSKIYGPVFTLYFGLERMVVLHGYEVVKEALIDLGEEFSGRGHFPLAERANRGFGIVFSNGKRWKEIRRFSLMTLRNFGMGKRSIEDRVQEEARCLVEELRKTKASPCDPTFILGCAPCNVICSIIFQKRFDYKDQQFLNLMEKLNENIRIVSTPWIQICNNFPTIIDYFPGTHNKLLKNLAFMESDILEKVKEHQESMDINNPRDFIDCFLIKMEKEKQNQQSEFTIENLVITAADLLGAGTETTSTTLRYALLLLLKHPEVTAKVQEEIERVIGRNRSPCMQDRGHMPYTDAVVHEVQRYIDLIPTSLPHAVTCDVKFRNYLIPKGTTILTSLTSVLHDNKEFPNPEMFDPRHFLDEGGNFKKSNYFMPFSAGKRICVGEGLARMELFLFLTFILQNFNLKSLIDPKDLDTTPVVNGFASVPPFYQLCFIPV

| concentration at 2 h [1] | CL [3] | CL [4] | IC50 (Cytochrome P450 2C19) | fraction unbound [5] | Vd [6] | bioavailability [7] | bioavailability [8] | concentration at 0.5 h [9] | concentration at 2 h [10] | concentration at 8 h [11] | concentration at 24 h [12] | concentration at 2 h [13] | fraction unbound [14] | SMILES | Activity [2] |
| --- | --- | --- | --- | --- | --- | --- | --- | --- | --- | --- | --- | --- | --- | --- | --- |
| 44.8 nM | – | – | – | – | – | – | – | – | – | – | – | – | – | Cl.Cn1cc(S(=O)(=O)N2CCN(C3(CNC(=O)c4ccc(C(F)(F)F)cc4Cl)CCC(F)(F)CC3)CC2)nn1 | Non-Toxic |
| – | 12 microL/ml/min | 6 microL/ml/min | > 7.2 µM | 0.13 | 1.93 L/kg | 27.2% | 31% | 1.6 ng/mL | 3.6 ng/mL | 2 ng/mL | < 1 ng/mL | 11.3 ng/mL | 0.19 | CC(NC(=O)c1ccc(C(F)(F)F)cc1Cl)C1(N2CCN(S(=O)(=O)c3cn(C)nn3)CC2)CCC(F)(F)CC1.Cl (single isomer, unassigned; (+)) | – |
